Measured values reported in ChEMBL document CHEMBL4041500, “Attenuation of Mycobacterium species through direct and macrophage mediated pathway by unsymmetrical diaryl urea” (Eur J Med Chem, 2017).
Converted amounts (≈) assume the structure as drawn.

How the values were obtained:
[1] = test system: Mycolicibacterium smegmatis; assay: Antimycobacterial activity against Mycobacterium smegmatis MC2 155 after 48 hrs by serial dilution method; type: functional; conditions: str. MC2 155, 48 h
Method in brief: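 M. smegmatis grown in Middlebrook 7H9 with 10% albumin–dextrose complex and 0.03% Tween80 at 37 °C. Twofold serial dilutions of compound were combined with mid-log culture diluted to OD570 0.01, giving a final range of […] in 7H9 broth. Incubated in ambient air at 37 °C for 48 h. MIC taken as the lowest concentration preventing visible growth.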

[2] = test system: Mycobacterium tuberculosis; assay: Antimycobacterial activity against Mycobacterium tuberculosis H37Rv ATCC 27294 after 7 days by microplate alamar blue assay; type: functional; conditions: H37Rv ATCC 27294, 168 h
Method in brief: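 MABA run in 7H12 medium in 96-well plates for 7 days at 37 °C. Alamar Blue and Tween 80 were then added for a further 24 h. Fluorescence was read at 530/590 nm. MIC was the lowest concentration giving a 90% fluorescence (or luminescence) reduction versus controls. Luciferase reporter strains or intracellular ATP were used for compounds with background fluorescence. Isoniazid and rifampin were run as controls.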

[3] = test system: Mycobacterium tuberculosis; assay: Antimycobacterial activity against Mycobacterium tuberculosis H37Rv ATCC 27294 at 50 ug/ml after 7 days by microplate alamar blue assay relative to control; type: functional; conditions: H37Rv ATCC 27294, 168 h
HepG2 = assay: Cytotoxicity against human HepG2 cells assessed as reduction in cell viability after 72 hrs by MTT assay; type: cell-based; conditions: hepg2, 72 h
Method in brief: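 HepG2 cells grown in Eagle's MEM with 10% FBS at 37 °C and 5% CO2. Cells were scraped, resuspended at ~1 × 10^6 cells/mL, plated and left 24 h, then exposed to compound at 400 to 0.2 µg/mL for 72 h. Viability read by MTT assay. IC50 (50% loss of viability) taken from a dose–response curve versus log10 concentration.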

Peritoneal macrophage = assay: Cytotoxicity against Balb/c mouse peritoneal macrophages assessed as reduction in cell viability after 48 hrs by MTT assay; type: cell-based
Method in brief: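 Murine peritoneal macrophages, 1 × 10^6 cells/well, exposed to compound at 0.1 to 250 µg/ml in RPMI-1640 with 10% FBS for 48h. MTT (5 mg/ml) added for 3 h at 37°C, formazan dissolved in 0.04M HCl in isopropanol for 15 min at room temperature, absorbance read at 570 nm. IC50 (50% loss of viability) taken from a dose–response curve of percentage activity versus log10 concentration.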

[4] = test system: Mycobacterium tuberculosis; assay: Antimycobacterial activity against Mycobacterium tuberculosis MC2 6030 after 2 to 3 weeks by agar plate method; type: functional
Method in brief: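 Strain mc²6030 is a pantothenate auxotroph lacking RD1, grown at 37 °C in Sauton's medium plus 20 μg/ml pantothenic acid. Serial 10-fold dilutions of actively growing culture were plated on 7H10/OADC agar with 20 μg/ml pantothenic acid and increasing compound concentrations, from 10 mg/ml DMSO stocks. Plates were held 2–3 weeks at 37 °C. MIC was the concentration inhibiting 99% of growth; isoniazid served as control.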

| Structure (SMILES) | MIC [1] | MIC90 [2] | inhibition at 50 µg/mL [3] | Activity (HepG2) | Activity (Peritoneal macrophage) | MIC99 [4] |
| --- | --- | --- | --- | --- | --- | --- |
| CC(C)=CCOc1cccc(NC(=O)Nc2ccc(Cl)cc2)c1 | 50 to 100 µg/mL (≈ 151 to 302 µM) | > 50 µg/mL | 75% | 122.3 µg/mL | 115.3 µg/mL | – |
| CC(C)=CCOc1ccc(NC(=O)Nc2cccc([N+](=O)[O-])c2)cc1 | > 200 µg/mL | > 50 µg/mL | 69% | 142.6 µg/mL | 131.2 µg/mL | > 100 µg/mL |
| CCCCOc1ccc(NC(=O)Nc2cccc(C#N)c2)cc1 | > 200 µg/mL | > 50 µg/mL | 22% | 206.7 µg/mL | 180.9 µg/mL | > 100 µg/mL |
| CCCCOc1ccc(NC(=O)Nc2cccc([N+](=O)[O-])c2)cc1 | – | – | – | – | 75.2 µg/mL | – |
| CC(C)=CCOc1cccc(NC(=O)Nc2ccc([N+](=O)[O-])cc2)c1 | 100 µg/mL (≈ 293 µM) | > 50 µg/mL | 94% | 91.6 µg/mL | 75.2 µg/mL | – |
| CCCCOc1cccc(NC(=O)Nc2ccccc2)c1 | > 200 µg/mL | > 50 µg/mL | 57% | 124.1 µg/mL | 121.7 µg/mL | 50 to 100 µg/mL (≈ 176 to 352 µM) |
| CC(C)=CCOc1cccc(NC(=O)Nc2ccccc2F)c1 | 50 µg/mL (≈ 159 µM) | > 50 µg/mL | 45% | 82.4 µg/mL | 68.2 µg/mL | – |
| C=CCOc1ccc(NC(=O)Nc2cccc(C#N)c2)cc1 | > 200 µg/mL | > 50 µg/mL | 66% | 103.5 µg/mL | 96.7 µg/mL | > 100 µg/mL |
| CC(C)=CCOc1cccc(NC(=O)Nc2cccc(Cl)c2)c1 | 25 µg/mL (≈ 75.6 µM) | 48.6 µg/mL (≈ 147 µM) | – | 114.3 µg/mL | 96.7 µg/mL | – |
| CCCCOc1cccc(NC(=O)Nc2cccc([N+](=O)[O-])c2)c1 | > 200 µg/mL | > 50 µg/mL | 79% | 97.3 µg/mL | 74.3 µg/mL | 50 µg/mL (≈ 152 µM) |
| CC(C)=CCOc1cccc(NC(=O)Nc2ccc(F)cc2)c1 | 100 µg/mL (≈ 318 µM) | > 50 µg/mL | 68% | 102.8 µg/mL | 87.1 µg/mL | – |
| CC(C)=CCOc1cccc(NC(=O)Nc2ccc(C(F)(F)F)cc2)c1 | 6.25 µg/mL (≈ 17.2 µM) | > 50 µg/mL | 69% | 142.2 µg/mL | 115.3 µg/mL | – |
| CC(C)=CCOc1cccc(NC(=O)Nc2cccc(C)c2)c1 | 50 µg/mL (≈ 161 µM) | 32.2 µg/mL (≈ 104 µM) | – | 175.3 µg/mL | 160.3 µg/mL | – |
| CC(C)=CCOc1cccc(NC(=O)Nc2ccc(C)cc2)c1 | 12.5 µg/mL (≈ 40.3 µM) | 10.5 µg/mL (≈ 33.8 µM) | – | 140.6 µg/mL | 127.6 µg/mL | – |
| CC(C)CCOc1ccc(NC(=S)Nc2ccc(OCCC(C)C)cc2)cc1 [TIOCARLIDE] | 25 µg/mL (≈ 62.4 µM) | 2.3 µg/mL (≈ 5.74 µM) | – | 31.3 µg/mL | 12.5 µg/mL | – |
| CC(C)=CCOc1ccc(NC(=O)Nc2ccccc2C)cc1 | 50 to 200 µg/mL (≈ 161 to 644 µM) | > 50 µg/mL | 61 to 75% | – | 81.3 µg/mL | 50 to 100 µg/mL (≈ 161 to 322 µM) |
| C=CCOc1cccc(NC(=O)Nc2cccc([N+](=O)[O-])c2)c1 | 50 µg/mL (≈ 160 µM) | > 50 µg/mL | 76% | 105.6 µg/mL | 78.4 µg/mL | 5 µg/mL (≈ 16 µM) |
| NNC(=O)c1ccncc1 [ISONIAZID] | 6.25 µg/mL (≈ 45.6 µM) | 0.11 µg/mL (≈ 0.802 µM) | – | > 200 µg/mL | > 200 µg/mL | 0.05 µg/mL (≈ 0.365 µM) |
| CCCCOc1cccc(NC(=O)Nc2ccccc2C)c1 | > 200 µg/mL | > 50 µg/mL | 70% | 175.1 µg/mL | 152.9 µg/mL | > 100 µg/mL |
| C=CCOc1ccc(NC(=O)Nc2ccccc2C)cc1 | 50 µg/mL (≈ 177 µM) | 24.5 µg/mL (≈ 86.8 µM) | – | 99.2 µg/mL | 122.1 µg/mL | 100 µg/mL (≈ 354 µM) |
| CC(C)=CCOc1cccc(NC(=O)Nc2cccc(Br)c2)c1 | 12.5 µg/mL (≈ 33.3 µM) | 26.5 µg/mL (≈ 70.6 µM) | – | 148.1 µg/mL | 131.8 µg/mL | – |
| CCCCOc1ccc(NC(=O)Nc2ccccc2)cc1 | > 200 µg/mL | > 50 µg/mL | 41% | 132.5 µg/mL | 108.9 µg/mL | > 100 µg/mL |
| C=CCOc1ccc(NC(=O)Nc2ccccc2)cc1 | > 200 µg/mL | > 50 µg/mL | 84% | 182.4 µg/mL | 152.6 µg/mL | > 100 µg/mL |
| C=CCOc1cccc(NC(=O)Nc2ccccc2C)c1 | > 200 µg/mL | > 50 µg/mL | 68% | 102.4 µg/mL | 90.3 µg/mL | > 100 µg/mL |
| CC(C)=CCOc1cccc(NC(=O)Nc2ccccc2Cl)c1 | 50 µg/mL (≈ 151 µM) | > 50 µg/mL | 64% | 128.2 µg/mL | 105.6 µg/mL | – |
| CC(C)=CCOc1cccc(NC(=O)Nc2ccccc2Br)c1 | 25 µg/mL (≈ 66.6 µM) | 38.7 µg/mL (≈ 103 µM) | – | 131.9 µg/mL | 119.4 µg/mL | – |
| CC(C)=CCOc1cccc(NC(=O)Nc2ccccc2C(F)(F)F)c1 | 12.5 µg/mL (≈ 34.3 µM) | > 50 µg/mL | 45% | 71.4 µg/mL | 69.4 µg/mL | – |
| C=CCOc1ccc(NC(=O)Nc2cccc([N+](=O)[O-])c2)cc1 | 100 µg/mL (≈ 319 µM) | 45.5 µg/mL (≈ 145 µM) | – | 111.4 µg/mL | 87.5 µg/mL | 10 to 100 µg/mL (≈ 31.9 to 319 µM) |
| CC(C)=CCOc1cccc(NC(=O)Nc2ccccc2[N+](=O)[O-])c1 | > 200 µg/mL | > 50 µg/mL | 43% | 61.4 µg/mL | 58.1 µg/mL | – |
| CC(C)=CCOc1cccc(NC(=O)Nc2ccc(Br)cc2)c1 | 50 to 100 µg/mL (≈ 133 to 266 µM) | > 50 µg/mL | 86% | 135.6 µg/mL | 140.2 µg/mL | – |
